Source: ChEMBL document CHEMBL3351752, “Discovery and in vivo evaluation of alcohol-containing benzothiazoles as potent dual-targeting bacterial DNA supercoiling inhibitors” (Bioorg Med Chem Lett, 2014)
≈ marks a conversion by molar mass, not a printed value. Calls of active or inactive are those of the source. The rule behind the calls is not given here.

What was measured:
Streptococcus pyogenes [1] = test: Antimicrobial activity against Streptococcus pyogenes harboring ParE A53S mutant assessed as growth inhibition; type: functional
Streptococcus pyogenes [2] = test: Antibacterial activity against Streptococcus pyogenes 51339 assessed as growth inhibition; type: functional
Staphylococcus aureus [3] = test: Antibacterial activity against Staphylococcus aureus ATCC 29213 assessed as growth inhibition; type: functional
Haemophilus influenzae = test: Antibacterial activity against Haemophilus influenzae 49247 assessed as growth inhibition; type: functional
Staphylococcus aureus [4] = test: Ratio of MIC for Staphylococcus aureus ATCC 29213 assessed as growth inhibition in presence of 50% horse serum to MIC for Staphylococcus aureus ATCC 29213 assessed as growth inhibition; type: functional
Staphylococcus aureus [5] = test: Antibacterial activity against Staphylococcus aureus ATCC 29213 assessed as growth inhibition in presence of 50% horse serum; type: functional
Staphylococcus aureus [6] = test: Antimicrobial activity against Staphylococcus aureus harboring GyrB T173N mutant assessed as growth inhibition; type: functional
Staphylococcus aureus [7] = test: Antimicrobial activity against methicillin-sensitive Staphylococcus aureus infected in neutropenic mouse assessed as log reduction in colony forming units at 30 mg/kg, iv administered as single dose measured 24 hrs post infection relative to control; type: functional, organism-based; design: dose 30 mg/kg
Method in brief: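 Thigh infection in neutropenic female CD-1 mice (18–22 g), made neutropenic with ip cyclophosphamide (150 mg/kg day −4, 100 mg/kg day −1). Thighs inoculated with about 2 × 10^5 CFU of MSSA S. aureus ATCC 19636 from fresh overnight culture. Single iv dose at 30 mg/kg. Thighs harvested at 24 h, homogenized in saline on ice, serial dilutions plated on charcoal plates, colonies counted; log CFU reduction taken versus matched controls.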

[8] = Fraction unbound in mouse plasma by ultracentrifugation; type: ADME, cell-free
Method in brief: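 Compound at 10 µM (1% DMSO) was equilibrated in neat plasma at 37 °C for 60 min. Duplicate aliquots were ultracentrifuged at 250,000g for 4.2 h at 37 °C. Free compound in the plasma-water supernatant was compared with uncentrifuged samples incubated alike. Uncentrifuged samples kept at 20 °C checked degradation, and diltiazem served as stability control. Analysis was by LCMS.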

Staphylococcus aureus [9] = test: Inhibition of Staphylococcus aureus DNA gyrase ATPase subunit GyrA2/GyrB2 after 60 mins by malachite green staining assay
Staphylococcus aureus [10] = test: Antimicrobial activity against Staphylococcus aureus ATCC 19636 infected in neutropenic mouse assessed as reduction in colony forming units at 30 mg/kg, iv administered as single dose measured 24 hrs post infection relative to control; type: functional, organism-based; design: dose 30 mg/kg
Staphylococcus aureus [11] = test: Antimicrobial activity against Staphylococcus aureus ATCC 19636 infected in neutropenic mouse assessed as reduction in colony forming units at 100 mg/kg, po administered as single dose measured 24 hrs post infection relative to control; type: functional, organism-based; design: dose 100 mg/kg
Staphylococcus aureus [12] = test: Antimicrobial activity against methicillin-sensitive Staphylococcus aureus infected in neutropenic mouse assessed as reduction in colony forming units administered iv at 2, 4 and 6 hrs post-inoculation measured 24 hrs post infection relative to control; type: functional, organism-based
Staphylococcus aureus [13] = test: Antimicrobial activity against methicillin-sensitive Staphylococcus aureus infected in neutropenic mouse assessed as log reduction in colony forming units at 100 mg/kg, iv administered at 2, 4 and 6 hrs post-inoculation measured 24 hrs post infection relative to control; type: functional
Staphylococcus aureus [14] = test: Antimicrobial activity against methicillin-sensitive Staphylococcus aureus infected in neutropenic mouse assessed as log reduction in colony forming units at 30 mg/kg, iv administered at 2, 4 and 6 hrs post-inoculation measured 24 hrs post infection relative to control; type: functional
Staphylococcus aureus [15] = test: Antimicrobial activity against Staphylococcus aureus ATCC 19636 infected in neutropenic mouse assessed as reduction in colony forming units at 25 mg/kg, iv administered as single dose measured 24 hrs post infection relative to control; type: functional, organism-based; design: dose 25 mg/kg

Row | Compound | MIC (Streptococcus pyogenes [1]) | MIC (Streptococcus pyogenes [2]) | MIC (Staphylococcus aureus [3]) | MIC (Haemophilus influenzae) | Ratio (Staphylococcus aureus [4]) | MIC (Staphylococcus aureus [5]) | MIC (Staphylococcus aureus [6]) | Activity (Staphylococcus aureus [7]) | fraction unbound [8] | inhibitory concentration (Staphylococcus aureus [9]) | Activity (Staphylococcus aureus [10]) | Activity (Staphylococcus aureus [11]) | Activity (Staphylococcus aureus [12]) | FC (Staphylococcus aureus [13]) | FC (Staphylococcus aureus [14]) | Activity (Staphylococcus aureus [15])
1 | CCNC(=O)Nc1nc2cc(-c3cnc(CO)nc3)cc(-c3ccccn3)c2s1 | 0.5 µg/mL (≈ 1.23 µM) | 0.06 µg/mL (≈ 0.148 µM) | 0.03 µg/mL (≈ 0.0738 µM) | 0.25 µg/mL (≈ 0.615 µM) | 2 | 0.06 µg/mL | 0.25 µg/mL (≈ 0.615 µM) |  |  |  |  |  |  |  |  | 
2 | CN[C@H](CC(C)C)C(=O)N[C@H]1C(=O)N[C@@H](CC(N)=O)C(=O)N[C@H]2C(=O)N[C@H]3C(=O)N[C@H](C(=O)N[C@H](C(=O)O)c4cc(O)cc(O)c4-c4cc3ccc4O)[C@H](O)c3ccc(c(Cl)c3)Oc3cc2cc(c3O[C@@H]2O[C@H](CO)[C@@H](O)[C@H](O)[C@H]2O[C@H]2C[C@](C)(N)[C@H](O)[C@H](C)O2)Oc2ccc(cc2Cl)[C@H]1O |  |  |  |  |  |  |  | Active |  |  |  |  |  |  |  | 
3 | CCNC(=O)Nc1nc2cc(-c3cnc(C(C)(C)O)nc3)cc(-c3cc(CN4CC[C@@H](F)C4)ccn3)c2s1 |  | 0.06 µg/mL (≈ 0.112 µM) | 0.06 µg/mL (≈ 0.112 µM) | 1 µg/mL (≈ 1.87 µM) |  | 0.25 µg/mL |  |  | 0.063 | 0.005 µg/mL |  |  |  |  |  | 
4 | CCNC(=O)Nc1nc2cc(-c3cnc(C(C)(C)O)nc3)cc(-c3cc(CN4CC(OC)C4)ccn3)c2s1 |  | 0.12 µg/mL (≈ 0.225 µM) | 0.12 µg/mL (≈ 0.225 µM) | 2 µg/mL (≈ 3.75 µM) |  | 0.25 µg/mL |  |  | 0.11 | 0.011 µg/mL |  |  |  |  |  | 
5 | CCNC(=O)Nc1nc2cc(-c3cnc(C(C)(C)O)nc3)cc(-c3cc(CN4CC(O)C4)ccn3)c2s1 |  | 0.25 µg/mL (≈ 0.481 µM) | 1 µg/mL (≈ 1.92 µM) | 2 µg/mL (≈ 3.85 µM) |  | 1 µg/mL |  |  | 0.22 | 0.004 µg/mL |  |  |  |  |  | 
6 | CCNC(=O)Nc1nc2cc(-c3cnc(C(C)(C)O)nc3)cc(-c3ccccn3)c2s1 | 1 µg/mL (≈ 2.3 µM) | 0.12 µg/mL (≈ 0.276 µM) | 0.06 µg/mL (≈ 0.138 µM) | 1 µg/mL (≈ 2.3 µM) | 4 | 0.25 µg/mL | 0.25 µg/mL (≈ 0.575 µM) |  | 0.051 | 0.006 µg/mL | Active | Active |  |  |  | 
7 | CCNC(=O)Nc1nc2cc(-c3cnc(C(C)(C)O)nc3)cc(-c3cc(CN4CC[C@@H](OC)C4)ccn3)c2s1 |  | 0.25 µg/mL (≈ 0.456 µM) | 0.25 µg/mL (≈ 0.456 µM) | 4 µg/mL (≈ 7.3 µM) |  | 0.5 µg/mL |  |  | 0.09 | 0.009 µg/mL |  |  |  |  |  | 
8 | CCNC(=O)Nc1nc2cc(-c3cnc(C(C)(C)O)nc3)cc(-c3cc(CNC4CC4)ccn3)c2s1 |  | 0.12 µg/mL (≈ 0.238 µM) | 0.12 µg/mL (≈ 0.238 µM) | 2 µg/mL (≈ 3.97 µM) |  | 0.25 µg/mL |  |  | 0.056 | 0.006 µg/mL |  |  |  |  |  | 
9 | CCNC(=O)Nc1nc2cc(-c3cnc(C(C)(C)O)nc3)cc(-c3cc(CN4CC(C)(O)C4)ccn3)c2s1 |  | 0.12 µg/mL (≈ 0.225 µM) | 0.5 µg/mL (≈ 0.937 µM) | 4 µg/mL (≈ 7.5 µM) |  | 0.5 µg/mL |  |  | 0.223 | 0.011 µg/mL |  |  |  |  |  | 
10 | CCNC(=O)Nc1nc2cc(-c3cnc(C(C)(C)O)nc3)cc(-c3cc(CN4CCCC4)ccn3)c2s1 |  | 0.5 µg/mL (≈ 0.966 µM) | 0.5 µg/mL (≈ 0.966 µM) | 4 µg/mL (≈ 7.73 µM) |  | 0.5 µg/mL |  |  | 0.067 | 0.012 µg/mL |  |  |  |  |  | 
11 | CCNC(=O)Nc1nc2cc(-c3cnc(N4CCC(CC)(C(=O)O)CC4)nc3)cc(-c3ccccn3)c2s1 | 0.5 µg/mL (≈ 0.94 µM) | 0.06 µg/mL (≈ 0.113 µM) | 0.06 µg/mL (≈ 0.113 µM) | 4 µg/mL (≈ 7.52 µM) | 64 | 4 µg/mL | 0.25 µg/mL (≈ 0.47 µM) |  |  |  |  |  | Dose-dependent effect | 4 | <3 | 
12 | CC(=O)NC[C@H]1CN(c2ccc(N3CCOCC3)c(F)c2)C(=O)O1 |  |  |  |  |  |  |  |  |  |  |  |  |  |  |  | Active
13 | CCNC(=O)Nc1nc2cc(-c3cnc(C(C)(C)O)nc3)cc(-c3cc(CN4CCC(C)(O)C4)ccn3)c2s1 (configuration not stated) |  | 0.25 µg/mL (≈ 0.456 µM) | 0.5 µg/mL (≈ 0.913 µM) | 8 µg/mL (≈ 14.6 µM) |  | 0.25 µg/mL |  |  | 0.194 | 0.008 µg/mL |  |  |  |  |  | 
14 | CCNC(=O)Nc1nc2cc(-c3cnc(C(C)O)nc3)cc(-c3ccccn3)c2s1 (configuration not stated) | 1 µg/mL (≈ 2.38 µM) | 0.06 µg/mL (≈ 0.143 µM) | 0.03 µg/mL (≈ 0.0713 µM) | 0.5 µg/mL (≈ 1.19 µM) | 4 | 0.12 µg/mL | 0.25 µg/mL (≈ 0.595 µM) |  |  |  |  |  |  |  |  | 
15 | CCNC(=O)Nc1nc2cc(-c3cnc(C(C)(C)O)nc3)cc(-c3cc(CN4CCC(F)(F)C4)ccn3)c2s1 |  | 0.03 µg/mL (≈ 0.0542 µM) | 0.06 µg/mL (≈ 0.108 µM) | > 16 µg/mL |  | 0.25 µg/mL |  |  | 0.041 | 0.007 µg/mL |  |  |  |  |  | 
16 | CCNC(=O)Nc1nc2cc(-c3cnc(N4CCC(CC)(C(=O)O)CC4)nc3)cc(/C=N/OC)c2s1 |  |  | 0.12 µg/mL (≈ 0.235 µM) |  |  |  |  |  |  |  |  |  | Dose-dependent effect | 4 | <3 | 
17 | CCNC(=O)Nc1nc2cc(-c3cnc(C(C)(C)O)nc3)cc(-c3cc(CN4CC[C@H](F)C4)ccn3)c2s1 |  | 0.06 µg/mL (≈ 0.112 µM) | 0.12 µg/mL (≈ 0.224 µM) | 2 µg/mL (≈ 3.73 µM) |  | 0.25 µg/mL |  |  | 0.061 | 0.008 µg/mL |  |  |  |  |  | 
18 | CCNC(=O)Nc1nc2cc(-c3cnc(C(O)CN4CCOCC4)nc3)cc(-c3ccccn3)c2s1 (racemic) | 2 µg/mL (≈ 3.96 µM) | 0.12 µg/mL (≈ 0.237 µM) | 0.12 µg/mL (≈ 0.237 µM) | 2 µg/mL (≈ 3.96 µM) |  | 0.25 µg/mL | 1 µg/mL (≈ 1.98 µM) |  |  | 0.011 µg/mL |  |  |  |  |  | 
19 | CCNC(=O)Nc1nc2cc(-c3cnc(C(C)(C)O)nc3)cc(-c3cc(CN4CC[C@@H](O)C4)ccn3)c2s1 |  | 0.25 µg/mL (≈ 0.468 µM) | 0.5 µg/mL (≈ 0.937 µM) | 4 µg/mL (≈ 7.5 µM) |  | 0.5 µg/mL |  |  | 0.194 | 0.007 µg/mL |  |  |  |  |  | 
20 | CO[C@@H]1[C@@H](OC(N)=O)[C@@H](O)[C@H](Oc2ccc3c(O)c(NC(=O)c4ccc(O)c(CC=C(C)C)c4)c(=O)oc3c2C)OC1(C)C |  |  |  |  |  |  |  |  |  |  | Active |  |  |  |  | 
21 | CCNC(=O)Nc1nc2cc(-c3cnc(C4(O)CCNCC4)nc3)cc(-c3ccccn3)c2s1 | > 16 µg/mL | 2 µg/mL (≈ 4.21 µM) | 8 µg/mL (≈ 16.8 µM) | > 16 µg/mL |  | 4 µg/mL | > 16 µg/mL |  |  | 0.01 µg/mL |  |  |  |  |  | 
